According to ChEMBL document CHEMBL5096187, “Efficient Synthesis and Bioevaluation of Novel Dual Tubulin/Histone Deacetylase 3 Inhibitors as Potential Anticancer Agents” (J Med Chem, 2021):
The source made the active and inactive calls. No cut-off for these calls is given here.

Tests used:
[1] = system: B16-F10; assay: Upregulation of AC-H3 in mouse B16-F10 cells incubated for 12 hrs by Western blot analysis; type: functional, cell-based; conditions: dose 20-200 nM, DDE = dose-dependent effect
Procedure, shortened: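 B16-F10 cells (5 × 10⁵/well) treated 12 h with DMSO or compound, lysed in RIPA buffer. 30 μg protein separated by SDS-PAGE and blotted onto PVDF. Blocked 5% BSA 2 h, primary antibody overnight at 4 °C, secondary 1.5 h. Ac-H3 probed, with histone H3 and GAPDH as loading controls; band density quantified; three independent experiments.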

[2] = system: B16-F10; assay: Induction of cell cycle arrest in mouse B16-F10 cells assessed as accumulation of cells in G2/M phase at 100 nM measured after 48 hrs by PI/RNaseA staining based flow cytometry analysis (Rvb= 5.76%); type: functional
[3] = system: B16-F10; assay: Antitumor activity against mouse B16-F10 cells allografted in C57BL/6 mouse assessed as reduction in tumor weight at 10 mg/kg, ip administered for 14 days in presence of (2-phenylthiazol-4-yl)(3,4,5-trimethoxyphenyl)methanone; type: functional, organism-based; conditions: time 14.0 day
Procedure, shortened: (§1)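 C57BL/6 mice were inoculated subcutaneously with 3×10⁵ B16-F10 cells in PBS and randomized (n = 8). Drugs in ethanol/polyoxyethylene castor oil/saline (1.25:1.25:7.5) or vehicle alone were given i.p. once daily for 14 days. Mice were sacrificed at day 14 and tumors weighed; TGI(%) = [1 − Wt/Wv] × 100 using mean tumor weights.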

[4] = system: B16-F10; assay: Induction of apoptosis in mouse B16-F10 cells assessed as viable cells at 100 nM incubated for 48 hrs by Annexin V-FITC/PI analysis (reference value: 98.3 %); type: functional; conditions: read-out: Activity
[5] = system: B16-F10; assay: Induction of apoptosis in mouse B16-F10 cells assessed as late apoptotic cells at 100 nM incubated for 48 hrs by Annexin V-FITC/PI analysis (reference value: 0.00 %); type: functional
[6] = system: B16-F10; assay: cells; conditions: Mus musculus, B16-F10, 48 h
[7] = system: B16-F10; assay: Induction of apoptosis in mouse B16-F10 cells assessed as early apoptotic cells at 100 nM incubated for 48 hrs by Annexin V-FITC/PI analysis (reference value: 1.68 %); type: functional
[8] = system: A549; assay: Antiproliferative activity against human A549 cells assessed as inhibition of cell viability measured for 48 hrs by microplate reader based CCK-8 assay; type: functional; conditions: A549, 48 h
[9] = Cardiotoxicity in C57BL/6 mouse ssessed as shortening of QTc level by ECG analysis; type: toxicity
Procedure, shortened: (§2)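 Mice aged 6–8 weeks dosed by intragastric gavage once daily for 14 days; ECG and heart rate recorded on a PowerLab system.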

[10] = system: B16-F10; assay: Induction of apoptosis in mouse B16-F10 cells assessed as necrotic cells at 100 nM incubated for 48 hrs by Annexin V-FITC/PI analysis (reference value: 0.012 %); type: functional
[11] = Toxicity in C57BL/6 mouse allografted with mouse B16-F10 cells assessed as morphological abnormalities in kidney at 10 mg/kg, ip administered for 14 days by H and E staining based analysis; type: organism-based; conditions: in vivo, 336 h, time 14 day
Procedure, shortened: (§3)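 C57BL/6 mice with subcutaneous B16-F10 allografts, n = 8 per group, given i.p. injections once daily for 14 days. Single agents at 10 mg/kg; combination at 5 + 5 mg/kg. Vehicle: ethanol/polyoxyethylene castor oil/saline 1.25:1.25:7.5. Liver and kidney fixed in 4% paraformaldehyde, paraffin-embedded, H&E stained and examined by microscopy.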

[12] = In vivo inhibition of HDAC in tumor of mouse B16-F10 cells xenografted in C57BL/6 mouse assessed as increase in acetylated histone-H3 expression in presence of (2-phenylthiazol-4-yl)(3,4,5-trimethoxyphenyl)methanone by […] immunohistochemistry method; type: functional; set-up: scale not given: the % may be the effect or the level left
Procedure, shortened: (§4)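 Tumors from the 14-day i.p. B16-F10 study were formalin-fixed and paraffin-embedded. Sections were deparaffinized, treated with 3% H2O2, and antigen-retrieved at pH 9 and 80 °C overnight. Blocked with milk, incubated with anti-Ac-H3 at 4 °C overnight, then IgG secondary and hematoxylin counterstain. Ac-H3-positive ratio quantified from images.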

[13] = In vivo inhibition of HDAC in tumor of mouse B16-F10 cells xenografted in C57BL/6 mouse assessed as increase in acetylated histone-H3 expression by […] immunohistochemistry method; type: functional; set-up: scale not given: the % may be the effect or the level left; procedure, shortened: as §4
[14] = system: HCT-116; assay: Antiproliferative activity against human HCT-116 cells assessed as inhibition of cell viability measured for 48 hrs by microplate reader based MTT assay; type: functional; conditions: HCT-116, 48 h
Procedure, shortened: (§5)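 Cells grown in RPMI-1640 with 10% FBS and seeded at 5000 cells/well. After overnight attachment, compound was added in medium with 0.1% DMSO for 48 h at 37 °C. Read-out was MTT for HCT-116, B16-F10 and A549, and CCK-8 for Jurkat (0.5 mg/mL, 4 h), with absorbance at 570 nm. IC50 from nonlinear regression; at least three independent experiments.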

[15] = system: B16-F10; assay: Antitumor activity against mouse B16-F10 cells allografted in C57BL/6 mouse assessed as tumor growth inhibition at 10 mg/kg, ip administered for 14 days in presence of (2-phenylthiazol-4-yl)(3,4,5-trimethoxyphenyl)methanone; type: functional; conditions: B16-F10, 336 h, time 14 day, read-out: TGI; procedure, shortened: as §1
[16] = Toxicity in C57BL/6 mouse allografted with mouse B16-F10 cells assessed as body weight loss at 10 mg/kg, ip administered for 14 days; conditions: in vivo, 336 h
[17] = system: B16-F10; assay: Antitumor activity against mouse B16-F10 cells allografted in C57BL/6 mouse assessed as tumor growth inhibition at 10 mg/kg, ip administered for 14 days; type: functional; conditions: B16-F10, 336 h, time 14 day, read-out: TGI; procedure, shortened: as §1
[18] = Toxicity in C57BL/6 mouse allografted with mouse B16-F10 cells assessed as morphological abnormalities in kidney at 5 mg/kg, ip administered for 14 days in presence of (2-phenylthiazol-4-yl)(3,4,5-trimethoxyphenyl)methanone by H and E staining based analysis; type: organism-based; conditions: in vivo, 336 h, time 14 day; procedure, shortened: as §3
[19] = system: B16-F10; assay: Antiproliferative activity against mouse B16-F10 cells assessed as inhibition of cell viability measured for 48 hrs by microplate reader based MTT assay; type: functional; conditions: B16-F10, 48 h; procedure, shortened: as §5
[20] = Antiproliferative activity against human YCC3/7 cells assessed as inhibition of cell viability; type: functional, cell-based
[21] = system: Jurkat; assay: Antiproliferative activity against human Jurkat cells assessed as inhibition of cell viability measured for 48 hrs by microplate reader based CCK-8 assay; type: functional
[22] = Cardiotoxicity in C57BL/6 mouse ssessed as shortening of QTc level in presence of (2-phenylthiazol-4-yl)(3,4,5-trimethoxyphenyl)methanone by ECG analysis; type: toxicity; procedure, shortened: as §2
[23] = Antiproliferative activity against human YCC-11 cells assessed as inhibition of cell viability; type: functional, cell-based
[24] = system: B16-F10; assay: Antitumor activity against mouse B16-F10 cells allografted in C57BL/6 mouse assessed as tumor growth inhibition at 10 mg/kg, ip administered for 14 days in presence of Entinostat; type: functional; conditions: B16-F10, 336 h, time 14 day, read-out: TGI; procedure, shortened: as §1
[25] = target: Tubulin (Sus scrofa, UniProt P02554+P02550); assay: Inhibition of pig brain tubulin polymerization by spectrometric method
Procedure, shortened: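 Phosphocellulose-purified pig brain tubulin mixed with graded compound concentrations in PEM buffer (100 mM PIPES, 1 mM MgCl2, 1 mM EGTA) plus 1 mM GTP and 5% glycerol. Absorbance at 340 nm and 37 °C; plateau absorbance used to calculate IC50.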

[26] = system: B16-F10; assay: Antitumor activity against mouse B16-F10 cells allografted in C57BL/6 mouse assessed as reduction in tumor weight at 10 mg/kg, ip administered for 14 days in presence of Entinostat; type: functional, organism-based; conditions: time 14.0 day; procedure, shortened: as §1
[27] = system: B16-F10; assay: Inhibition of cell migration in mouse B16-F10 cells assessed as reduction in wound area measured at 100 nM incubated for 24 hrs by wound healing assay; type: functional; set-up: scale not given: the % may be the effect or the level left
Procedure, shortened: (§6)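 Confluent B16-F10 monolayers, seeded overnight, were scratched with a pipette tip and washed to remove debris. Cells were then treated, and phase-contrast images were taken at 0 and 24 h. Migration distance or wound area measured manually against DMSO control; n = 3.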

[28] = Toxicity in C57BL/6 mouse allografted with mouse B16-F10 cells assessed as morphological abnormalities in kidney at 5 mg/kg, ip administered for 14 days in presence of Entinostat by H and E staining based analysis; type: organism-based; conditions: in vivo, 336 h, time 14 day; procedure, shortened: as §3
[29] = Cardiotoxicity in C57BL/6 mouse ssessed as shortening of QTc level in presence of Entinostat by ECG analysis; type: toxicity; procedure, shortened: as §2
[30] = system: B16-F10; assay: Antiproliferative activity against mouse B16-F10 cells assessed as inhibition of cell viability measured for 48 hrs in presence of Entinostat by microplate reader based MTT assay; type: functional; conditions: B16-F10, 48 h; procedure, shortened: as §5
[31] = In vivo inhibition of HDAC in tumor of mouse B16-F10 cells xenografted in C57BL/6 mouse assessed as increase in acetylated histone-H3 expression in presence of Entinostat by […] immunohistochemistry method; type: functional; set-up: scale not given: the % may be the effect or the level left; procedure, shortened: as §4
[32] = target: Tubulin (Sus scrofa) (UniProt P02554+P02550); assay: Inhibition of pig brain tubulin polymerization at 10 uM measured after 20 mins by spectrometric method relative to control
Sequence of Tubulin (Sus scrofa) (P02550 whole entry, looked up): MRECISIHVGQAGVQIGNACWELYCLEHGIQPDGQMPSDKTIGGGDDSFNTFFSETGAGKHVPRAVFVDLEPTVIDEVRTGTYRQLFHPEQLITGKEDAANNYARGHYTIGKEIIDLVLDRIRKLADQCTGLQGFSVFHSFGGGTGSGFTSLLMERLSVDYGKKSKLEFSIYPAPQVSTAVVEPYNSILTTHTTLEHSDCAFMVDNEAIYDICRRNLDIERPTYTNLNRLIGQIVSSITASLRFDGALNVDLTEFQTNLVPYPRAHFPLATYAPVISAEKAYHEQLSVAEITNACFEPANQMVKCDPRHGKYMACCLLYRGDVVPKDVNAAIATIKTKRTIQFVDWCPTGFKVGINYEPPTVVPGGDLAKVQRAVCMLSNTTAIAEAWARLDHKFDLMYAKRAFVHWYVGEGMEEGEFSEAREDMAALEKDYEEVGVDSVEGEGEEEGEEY
Sequence of Tubulin (Sus scrofa) (P02554 whole entry, looked up): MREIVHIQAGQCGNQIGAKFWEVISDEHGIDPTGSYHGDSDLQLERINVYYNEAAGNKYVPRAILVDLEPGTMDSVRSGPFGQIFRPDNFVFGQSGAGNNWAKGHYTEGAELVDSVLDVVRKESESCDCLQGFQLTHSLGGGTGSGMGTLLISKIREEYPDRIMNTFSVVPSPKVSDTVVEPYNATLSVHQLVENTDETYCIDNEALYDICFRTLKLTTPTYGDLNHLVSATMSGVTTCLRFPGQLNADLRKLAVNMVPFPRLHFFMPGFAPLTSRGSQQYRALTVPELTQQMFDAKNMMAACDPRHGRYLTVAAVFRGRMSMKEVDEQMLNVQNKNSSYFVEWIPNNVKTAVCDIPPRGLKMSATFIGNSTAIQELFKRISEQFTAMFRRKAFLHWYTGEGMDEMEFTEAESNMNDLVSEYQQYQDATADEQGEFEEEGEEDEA
Procedure, shortened: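 Pig brain tubulin was purified by three assembly/disassembly cycles and then phosphocellulose chromatography. Compound at 10 μM in PEM buffer with 1 mM GTP and 5% glycerol at 37 °C. Polymerization followed at 340 nm; inhibition taken at 20 min versus vehicle control.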

[33] = system: B16-F10; assay: Inhibition of cell migration in mouse B16-F10 cells assessed as reduction in wound area ratio measured at 100 nM incubated for 24 hrs by wound healing assay; type: functional; set-up: scale not given: the % may be the effect or the level left; procedure, shortened: as §6

| SMILES | Activity [2] [%] | viability at 0.1 µM [4] [%] | Activity [5] [%] | Activity [7] [%] | IC50 [8] [nM] | Activity [9] | Activity [10] [%] | Activity [11] | IC50 [14] [nM] | Activity [16] | inhibition in vivo at 10 mg/kg [17] [%] | IC50 [19] [nM] | IC50 [20] [nM] | IC50 [21] [nM] | IC50 [23] [nM] | also measured |
| --- | --- | --- | --- | --- | --- | --- | --- | --- | --- | --- | --- | --- | --- | --- | --- | --- |
| Nc1ccccc1NC(=O)c1ccc(CNC(=O)OCc2cccnc2)cc1 [ENTINOSTAT] | 42.17 | 59.9 | 22.4 | 16.3 | 1710 | Toxic | 1.37 | Non-Toxic | 1720 | Non-Toxic | 47 | 2260 | 12900 | 690 | 5560 | Activity [1]: Dde; Activity [3]: Active; IC50 [6]: 1150 nM; Activity [12]: 16.3%; Activity [13]: 27.9%; inhibition in vivo at 10 mg/kg [15]: 53%; Activity [18]: Non-Toxic; Activity [22]: Non-Toxic |
| COc1cc(C(=O)c2csc(-c3ccccc3)n2)cc(OC)c1OC | 76.58 | 60.7 | 0.49 | 29.1 | 190 | Toxic | 0.75 | Non-Toxic | 70 | Non-Toxic | 25 | 980 | 1940 | 30 | 1690 | inhibition in vivo at 10 mg/kg [24]: 53%; IC50 [25]: 7900 nM; Activity [26]: Active; Activity [27]: 16.2%; Activity [28]: Non-Toxic; Activity [29]: Non-Toxic; IC50 [30]: 1150 nM; Activity [31]: 16.3%; inhibition [32]: 78%; Activity [33]: 16.24% |
